Active and inactive are the calls of the source. The rule behind the calls is not given here.

Experiment [1] is described as follows: Activation of PDHP in absence of 5 mM Mn2+. The method in brief:
(§1)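 Triplicate wells. PDHP and PDH incubated 37 °C 30 min. NaF stop, then pyruvate-ADP and NAD/cocarboxylase/CoA mix, 2 min rt. Activity read as absorbance change at 340 nm; data pooled from two experiments with separately synthesized samples.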

The target of experiment [2] is T1, Protein phosphatase 1A (Mus musculus) (UniProt P49443).
T1 sequence (whole entry): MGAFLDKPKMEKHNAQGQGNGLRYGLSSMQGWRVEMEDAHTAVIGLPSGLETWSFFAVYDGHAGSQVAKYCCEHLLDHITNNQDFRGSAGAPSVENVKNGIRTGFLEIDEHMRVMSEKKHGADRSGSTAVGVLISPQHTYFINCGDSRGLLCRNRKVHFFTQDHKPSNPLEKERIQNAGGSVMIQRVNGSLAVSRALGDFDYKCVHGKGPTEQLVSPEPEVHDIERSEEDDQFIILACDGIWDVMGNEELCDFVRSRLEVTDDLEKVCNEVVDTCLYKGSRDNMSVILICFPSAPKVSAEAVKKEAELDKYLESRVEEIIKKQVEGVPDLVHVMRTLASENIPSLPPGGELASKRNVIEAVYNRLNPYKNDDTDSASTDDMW
Description: Activation of mouse recombinant GST-tagged PP2Calpha assessed as phosphate release using para-Nitrophenyl phosphate substrate. In outline: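 Mouse wild-type GST-PP2Cα fusion (1 µg) at rt in 0.1 M Tris-HCl pH 8.0, 2 mM DTT, with varied MnCl₂ or compound. Substrate 5 mM p-nitrophenyl phosphate, 30 min. Stopped with 0.5% SDS, A410. Triplicates, mean ± SD versus concentration.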

The nature of experiment [3]: Activation of PDHP in presence of 5 mM Mn2+. The method in brief:
as §1

In experiment [4] the target is T1, Protein phosphatase 1A (Mus musculus). The experiment in a line: Activation of mouse recombinant GST-tagged PP2Calpha assessed as phosphate release using octapeptide-phosphate substrate RRRRPp-TPA. In outline:
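Mouse wild-type GST-PP2Cα fusion (2 µg) at rt in 0.1 M Tris-HCl pH 8.0, 2 mM DTT, with varied MnCl₂ or compound. Phosphopeptide RRRRPpTPA at 5 µM final, 15 min. Stopped with malachite green, 15 min color, A650. No-enzyme blanks subtracted; triplicates, mean ± SD versus concentration.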

For the compound `CO[C@@H]1[C@@H](O)[C@@H](O)[C@H](O)[C@H](O)[C@H]1C[C@@H]1O[C@H](CO)[C@H](O)[C@H](O)[C@H]1O`, the outcome in experiment [1], in experiment [2], in experiment [3] and in experiment [4] was inactive.
As for `CO[C@@H]1[C@@H](O)[C@@H](O)[C@H](O)[C@H](O)[C@H]1O[C@@H]1O[C@H](CO)[C@H](O)[C@H](O)[C@H]1N`, the result in experiment [1] and in experiment [2] was inactive. In addition, the result in experiment [3] and in experiment [4] was Active.
On to `CO[C@@H]1[C@@H](O)[C@@H](O)[C@H](O)[C@H](O)[C@H]1C[C@@H]1O[C@H](CO)[C@H](O)[C@H](O)[C@H]1N`, for which the outcome in experiment [1], in experiment [2] and in experiment [4] was inactive. In addition, the outcome in experiment [3] was Active.

(Values after ChEMBL document CHEMBL1156862, “Synthesis of C-glycoside analogues of beta-galactosamine-(1-->4)-3-O-methyl-D-chiro-inositol and assay as activator of protein phosphatases PDHP and PP2Calpha” (Bioorg Med Chem, 2010).)
